The test system of data set [1] is Liver microsomes. Nature of the data set: Drug metabolism in rat liver microsomes assessed as formation of metabolite 3-(4-(2-(3-(3-hydroxycyclohexyl)-1-methyl-2-(pyridin-2-yl)-1H-indole-6-carboxamido)-2-methylpropanamido)phenyl)acrylic acid incubated for 30 mins by HPLC/MS method. The following applies: 0.5 h. The data set is classed as ADME, Microsome.
Data set [2] relates to Liver microsomes. Kind of data set: Drug metabolism in human liver microsomes assessed as formation of metabolite 3-(4-(2-(3-(3-hydroxycyclohexyl)-1-methyl-2-(pyridin-2-yl)-1H-indole-6-carboxamido)-2-methylpropanamido)phenyl)acrylic acid incubated for 30 mins by HPLC/MS method. Format: ADME, Microsome. Particulars: 0.5 h; call rule not given here.
Data set [3] is described as follows: Permeability across human Caco2 cells at pH 7.4. Format: ADME, cell-based. Particulars: Caco-2, pH 7.4, read-out: permeability. The method, boiled down: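 Caco-2 permeability run without BSA, with both chambers at pH 7.4; values are the average of at least two determinations.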
Data set [4] in a line: in vitro. Particulars: human.
A short description of data set [5]: in vitro. Particulars: rat.
Data set [6] in a line: AUC in rat at 10 mg/kg, po. The data set is classed as ADME, organism-based. On the set-up: dose 10 mg/kg, route oral. The following applies: plasma. A digest of the protocol:
(§1)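 Rats starved overnight, then given 10 mg/kg po as a suspension in 0.3% Tween-80 and 0.5% Methocel, or 2 mg/kg iv in 70% PEG400. Plasma was solid-phase extracted and assayed by HPLC-UV (LOQ 6 ng/mL, calibration in blank plasma). Parameters were derived by noncompartmental analysis.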

A short description of data set [7]: Mean residence time in rat at 10 mg/kg, po. On the set-up: dose 10 mg/kg, route oral. Particulars: in vivo. Format: ADME, organism-based. The method, boiled down: as §1
Data set [8] can be described thus: Cmax in rat at 10 mg/kg, po. The data set is classed as ADME, organism-based. On the set-up: dose 10 mg/kg, route oral. Particulars: in vivo. The method, boiled down: as §1
Data set [9] can be described thus: Oral bioavailability in dog. Format: ADME, organism-based, Canis lupus familiaris. The following applies: in vivo. A digest of the protocol:
(§2)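 Dogs starved overnight, then dosed 2 mg/kg iv in 70% PEG400 or 10 mg/kg orally as a suspension in 0.3% Tween-80/0.5% Methocel. Plasma was extracted by solid phase and quantified by HPLC with UV diode-array detection (LOQ 6 ng/mL). Parameters came from noncompartmental analysis.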

Data set [10] can be described thus: Half life in dog at 2 mg/kg, iv. Format: ADME, organism-based, Canis lupus familiaris. On the set-up: dose 2 mg/kg, route intravenous. The following applies: in vivo. The method, boiled down:
as §2

Data set [11] in a line: Clearance in dog at 2 mg/kg, iv. On the set-up: dose 2 mg/kg, route intravenous. The following applies: in vivo. The data set is classed as ADME, organism-based, Canis lupus familiaris.
Data set [12] in a line: Volume of distribution at steady state in dog at 2 mg/kg, iv. The data set is classed as ADME, organism-based, Canis lupus familiaris. Also on record: dose 2 mg/kg, route intravenous. The following applies: in vivo, read-out: Vdss. The method, boiled down:
as §2

The nature of data set [13]: Mean residence time in dog at 10 mg/kg, po. Also on record: dose 10 mg/kg, route oral. The following applies: in vivo. The data set is classed as ADME, organism-based, Canis lupus familiaris. A digest of the protocol:
as §2

A short description of data set [14]: AUC in dog at 10 mg/kg, po. The data set is classed as ADME, organism-based, Canis lupus familiaris. Particulars: plasma. On the set-up: dose 10 mg/kg, route oral. A digest of the protocol:
(§3)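 Fasted overnight, then dosed orally at 10 mg/kg as a suspension in 0.3% Tween-80 and 0.5% Methocel. Blood kept on ice and centrifuged at 4 °C; plasma stored at about −20 °C. Solid-phase extraction, then HPLC with UV diode-array detection (200–400 nm) quantified by peak height against blank-plasma standards (LOQ 6 ng/mL). AUC from noncompartmental analysis.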

Data set [15] in a line: Cmax in dog at 10 mg/kg, po. Also on record: dose 10 mg/kg, route oral. Particulars: in vivo. The data set is classed as ADME, organism-based, Canis lupus familiaris.
The nature of data set [16]: Half life in rat at 2 mg/kg, iv. The data set is classed as ADME, organism-based. Also on record: dose 2 mg/kg, route intravenous. Particulars: in vivo. The method, boiled down: as §1
A short description of data set [17]: Oral bioavailability in rat. Format: ADME, organism-based. The following applies: in vivo. A digest of the protocol:
as §1

Data set [18] is described as follows: Volume of distribution at steady state in rat at 2 mg/kg, iv. The data set is classed as ADME, organism-based. On the set-up: dose 2 mg/kg, route intravenous. The following applies: in vivo, read-out: Vdss. The method, boiled down:
as §1

Data set [19] in a line: Clearance in rat at 2 mg/kg, iv. The data set is classed as ADME, organism-based. Also on record: dose 2 mg/kg, route intravenous. The following applies: in vivo.
The nature of data set [20]: Oral bioavailability rhesus monkey. Particulars: in vivo. The data set is classed as ADME, organism-based, Macaca mulatta. The method, boiled down:
(§4)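 Rhesus monkeys fasted overnight, then dosed iv at 2 mg/kg in 70% PEG400 or orally at 10 mg/kg as a suspension in 0.3% Tween-80 and 0.5% Methocel. Plasma was kept frozen at about −20 °C, extracted by solid-phase extraction and assayed by HPLC-UV against blank-plasma standards (LOQ 6 ng/mL). Parameters came from noncompartmental analysis.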

The nature of data set [21]: Half life in rhesus monkey at 2 mg/kg, iv. Format: ADME, organism-based, Macaca mulatta. On the set-up: dose 2 mg/kg, route intravenous. The following applies: in vivo. A digest of the protocol:
as §4

The nature of data set [22]: Volume of distribution at steady state in rhesus monkey at 2 mg/kg, iv. On the set-up: dose 2 mg/kg, route intravenous. The following applies: in vivo, read-out: Vdss. Format: ADME, organism-based, Macaca mulatta. The method, boiled down: as §4
Data set [23] is described as follows: Mean residence time in rhesus monkey at 10 mg/kg, po. Format: ADME, organism-based, Macaca mulatta. On the set-up: dose 10 mg/kg, route oral. The following applies: in vivo. A digest of the protocol:
as §4

A short description of data set [24]: AUC in rhesus monkey at 10 mg/kg, po. Particulars: plasma. Also on record: dose 10 mg/kg, route oral. Format: ADME, organism-based, Macaca mulatta. A digest of the protocol: as §3
Data set [25] can be described thus: Cmax in rhesus monkey at 10 mg/kg, po. The data set is classed as ADME, organism-based, Macaca mulatta. Also on record: dose 10 mg/kg, route oral. The following applies: in vivo. A digest of the protocol: as §4

Molecules are shown by their SMILES.

As to `Cn1c(-c2ccccn2)c(C2CCCCC2)c2ccc(C(=O)NC(C)(C)C(=O)Nc3ccc(/C=C/C(=O)O)cc3)cc21`, the Drug metabolism result in the data set on Liver microsomes [1] and in the data set with Liver microsomes [2] was “Active” each time.
For `Cn1c(-c2ccccn2)c(C2CCCC2)c2ccc(C(=O)NC3(C(=O)Nc4ccc(/C=C/C(=O)O)cc4)CCCC3)cc21`, in data set [3], the Papp is 12.6 ×10⁻⁶ cm/s. The half-life in the data set “in vitro [4]” (microsomes) amounted to 96 min; in the data set “in vitro [5]” (microsomes), 19 min.
Take `Cn1c(-c2ccc(Cl)cn2)c(C2CCCC2)c2ccc(C(=O)NC3(C(=O)Nc4ccc(/C=C/C(=O)O)cc4)CCCC3)cc21`: the half-life in the data set “in vitro [4]” (liver microsomes) is more than 300 min.
Take `Cn1c(-c2ccncc2)c(C2CCCC2)c2ccc(C(=O)NC3(C(=O)Nc4ccc(/C=C/C(=O)O)cc4)CCCC3)cc21`: the Papp in data set [3] came out at 0.8 ×10⁻⁶ cm/s. Moreover, the half-life in “in vitro [4]” (liver microsomes) was 107 min.
As to `Cn1c(-c2ccc(F)cn2)c(C2CCCC2)c2ccc(C(=O)NC3(C(=O)Nc4ccc(/C=C/C(=O)O)cc4)CCC3)cc21`, the half-life in “in vitro [4]” (liver microsomes) amounted to 167 min.
`Cn1c(-c2cccc(N)n2)c(C2CCCC2)c2ccc(C(=O)NC3(C(=O)Nc4ccc(/C=C/C(=O)O)cc4)CCC3)cc21`: the area under the curve (AUC) in data set [6] came out at 8.4 µM·h. This compound also showed an MRT in [7] of 3.4 h. In addition, in data set [8], the Cmax is 3.7 µM. The Papp in [3] was found to be 1.8 ×10⁻⁶ cm/s. For the same compound, the half-life in “in vitro [4]” (liver microsomes) is more than 300 min; in the data set “in vitro [5]” (liver microsomes), 62 min.
In the case of `COc1ccc(-c2c(C3CCCC3)c3ccc(C(=O)NC4(C(=O)Nc5ccc(/C=C/C(=O)O)cc5)CCC4)cc3n2C)cn1`, in data set [3], the Papp turned out to be 1.5 ×10⁻⁶ cm/s. Moreover, the half-life was 95 min in the data set “in vitro [4]” (liver microsomes) and 61 min in “in vitro [5]” (liver microsomes).
Taken in the same sequence, the figures for `Cn1c(-c2ccncc2)c(C2CCCC2)c2ccc(C(=O)NC3(C(=O)Nc4ccc(/C=C/C(=O)O)cc4)CCC3)cc21` were 2.9 ×10⁻⁶ cm/s, 112 min and 69 min.
On to `Cn1c(-c2cnccn2)c(C2CCCC2)c2ccc(C(=O)NC3(C(=O)Nc4ccc(/C=C/C(=O)O)cc4)CCC3)cc21`, for which the figures for the bioavailability in [9] and in [17] were 54% and 41%, respectively. Besides, the half-life in data set [10] is 96 min; in [16], 132 min; in the data set “in vitro [4]” (liver microsomes), 96 min; in “in vitro [5]” (liver microsomes), 56 min. In addition, the clearance in data set [11] was 4.3 mL/min/kg; in data set [19], 6.8 mL/min/kg. Further, the Vd in data set [12] was found to be 0.75 L/kg; in [18], 0.58 L/kg. The MRT is 3.9 h in data set [13] and 2.4 h in data set [7]. In addition, the AUC in data set [14] was found to be 37.4 µM·h; in data set [6] it was 17.7 µM·h. Further, the peak concentration (Cmax) in data set [15] stood at 10.9 µM; in data set [8], 7.8 µM. In addition, the Papp in data set [3] was found to be 10 ×10⁻⁶ cm/s.
Regarding `Cn1c(-c2ccoc2)c(C2CCCC2)c2ccc(C(=O)NC3(C(=O)Nc4ccc(/C=C/C(=O)O)cc4)CCC3)cc21`, in [3], the Papp came to 7.5 ×10⁻⁶ cm/s. In “in vitro [4]” (microsomes), the half-life was found to be 162 min.
`Cn1c(-c2ccc(Cl)cc2)c(C2CCCC2)c2ccc(C(=O)NC3(C(=O)Nc4ccc(/C=C/C(=O)O)cc4)CCC3)cc21`: the half-life in the data set “in vitro [4]” (liver microsomes) and in the data set “in vitro [5]” (liver microsomes) was more than 300 min throughout.
Take `Cc1ccc(-c2c(C3CCCC3)c3ccc(C(=O)NC4(C(=O)Nc5ccc(/C=C/C(=O)O)cc5)CCC4)cc3n2C)nc1`: the Papp in [3] worked out at 6.9 ×10⁻⁶ cm/s. The half-life amounted to 53 min in the data set “in vitro [4]” (microsomes) and 24 min in “in vitro [5]” (microsomes).
`Cn1c(-c2ccccn2)c(C2CCCC2)c2ccc(C(=O)NC(C)(C)C(=O)Nc3ccc(/C=C/C(=O)O)cc3)cc21` gave a half-life in [16] of 102 min. The bioavailability in data set [17] is 46%. For the same compound, in data set [18], the Vd is 1.3 L/kg. This compound showed a clearance in data set [19] of 18.2 mL/min/kg. Besides, in [6], the AUC is 7.2 µM·h. Also, the MRT in data set [7] turned out to be 1.7 h. Further, the Cmax in [8] came out at 6.4 µM. Moreover, the Papp in data set [3] is 6.5 ×10⁻⁶ cm/s.
On to `Cn1c(-c2ccc(Cl)cn2)c(C2CCCC2)c2ccc(C(=O)NC(C)(C)C(=O)Nc3ccc(/C=C/C(=O)O)cc3)cc21`, for which the Papp in data set [3] was determined as 1.8 ×10⁻⁶ cm/s. Besides, the half-life in “in vitro [4]” (microsomes) amounted to 236 min.
For the compound `CN1CC[C@@](NC(=O)c2ccc3c(C4CCCC4)c(-c4cccc(N)n4)n(C)c3c2)(C(=O)Nc2ccc(/C=C/C(=O)O)cc2)C1`, the Cmax in data set [8] came to 0.09 µM. In addition, the Papp in data set [3] was 2.9 ×10⁻⁶ cm/s. The half-life in the data set “in vitro [4]” (microsomes) is more than 300 min.
As for `Cn1c(-c2ccccn2)c(C2CCCC2)c2ccc(C(=O)NC3(C(=O)Nc4ccc(/C=C/C(=O)O)cc4)CCC3)cc21` [BILB-1941], the bioavailability in data set [9] stood at 64%; in data set [20] it was 70%; in data set [17] it was 59%. Besides, the half-life is 102 min in data set [21]; 258 min in data set [10]; 90 min in data set [16]; 85 min in “in vitro [4]” (microsomes); 31 min in “in vitro [5]” (microsomes). For the same compound, the values for the Vd in [22], in data set [12] and in data set [18] were 0.7 L/kg, 0.54 L/kg and 0.48 L/kg, respectively. For the same compound, the values for the MRT in data set [23], in data set [13] and in [7] were 2.9 h, 5.4 h and 4.1 h, respectively. Besides, the AUC in [24] worked out at 20.5 µM·h; in data set [14], 99 µM·h; in data set [6], 22.7 µM·h. Further, the Cmax in data set [25] was 6.4 µM; in [8], 7.5 µM. Further, in data set [3], the Papp was found to be 11.2 ×10⁻⁶ cm/s.

The values are drawn from ChEMBL document CHEMBL2176942 (J Med Chem, 2012).
